# Only some compounds are listed: those with a hit (about 2.2% of all), similar ones and a draw of the others.
# PLK1 inh: blocks human PLK1 kinase activity. P53350. recombinant PLK1 kinase, TR-FRET peptide phosphorylation. inhibition, % at 10 µM. 0.53% of 97,000 active;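 active = inhibition of 50% or more in the single-concentration screen; inactive = inhibition below 50%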;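 note: 0% = DMSO max control and 100% = H-89 dihydrochloride min control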
# E-sel TNF inh: TNF alpha driven E-selectin expression inhibition; HUVEC TNFa-induced E-selectin immunofluorescence, high content; inhibition, % at 2 µM; 0.71% of 120,000 active; AID 1246;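 active = inhibition above the batch mean plus 3 SD, and confirmed as a hit on visual image review, cut at about 43% in these data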;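 note: 0% = TNF-stimulated DMSO wells and 100% = unstimulated control wells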
# FAK inh: inhibitors of human focal adhesion kinase | 0.84% of 97,000 active | inhibition, %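 (tested at 7 µM)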 | AID 727 | Q05397 | biochemical FAK kinase activity assay; in the data active = inhibition above about 19%;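 note: 0% = DMSO and 100% = reference compound high control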
# cytoskel mod: modifiers of cytoskeleton assembly; 0.18% of 91,000 active; inhibition, % at 2 µM; HUVEC TNFa F-actin phalloidin imaging, high content;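 active = inhibition above the batch mean plus 3 SD and confirmed as a hit by visual image inspection, cut at about 30% in these data, passing the limit was not always enough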
# Plk1 PBD FP: blocks phosphopeptide binding to human Plk1 polo box domain. AID 693. P53350. 0.13% of 97,000 active. inhibition, %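 (tested at about 20 µM)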. Plk1 PBD phosphopeptide binding, fluorescence polarization; in the data active = inhibition above about 34%, passing the limit was not always enough
# Rev-RRE block: inhibitors of HIV-1 Rev-RRE RNA interaction; inhibition, % at 8 µM; 0.79% of 97,000 active; Rev peptide-RRE RNA binding, FRET; P05866;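 active = inhibition above the screen-wide mean plus 3 SD, cut at about 35% in these data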;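 note: 0% = median DMSO wells and 100% = median Neomycin B control wells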
#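 Material: labelled RRE RNA duplex and labelled Rev peptide / Buffer or medium: HEPES pH 7.5 salt buffer with EDTA / Compound dosing: single point, 8 µM final nominal compound concentration / Benchmarks: DMSO low control, neomycin B high control / Timing: 5 min preincubation and 15 min binding, 25 °C / Technique: FRET fluorescence readout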
# Numbers without * were called inactive; x = not tested or not shown; [ ] = another dose, or the depositor's remark.
SMILES,PLK1 inh,E-sel TNF inh,FAK inh,cytoskel mod,Plk1 PBD FP,Rev-RRE block
Cc1nc2ccc(Cl)cc2c(-c2ccccc2F)c1CC(=O)O,x,-14,x,x,x,x
CSc1nc(-c2ccccc2)nc2[nH]ccc(=O)c12,-6,-7,22*,-3,9,8
COCCN(Cc1cc2cc(C)ccc2nc1Cl)C(=O)Nc1ccccc1OC,x,-14,x,x,x,x
CN(c1ccc(C(=O)NCC2CCCO2)cc1)S(C)(=O)=O (stereo unspecified),-11,65*,-1,13,10,3
Cc1ccsc1C1C=C(c2cccc(Br)c2)Nc2ncnn21 (stereo unspecified),2,x,3,21,-29,81*[fluorescence artefact?]
O=C(N/N=C/c1ccc(-c2cccc(C(F)(F)F)c2)o1)c1ccccc1Br,-4,x,-2,23,-19,60*
CCCOC(=O)c1ccc(Cl)c(NC(=O)c2ccc(-c3ccccc3)cc2)c1,-11,100*,-4,-2,12,4
Cc1ccc(C(=O)NCCSc2ccccc2)cc1S(=O)(=O)Nc1ccccc1,-6,25,2,5,18,11
CCN1C/C(=C/c2ccc(OC)c(O)c2)C(=O)/C(=C/c2ccc(OC)c(O)c2)C1,x,60*,x,x,x,x
Cc1ccc(N=Cc2sc(O)c3ccccc23)cc1,-8,-32,-3,-14,-70,132*[fluorescence artefact?]
CCc1cc[n+](CC(=O)Nc2ccc(Cl)cc2Cl)cc1,x,77*,x,x,x,x
N#Cc1c(N)n(CCc2ccc(F)cc2)c2nc3ccccc3nc12,9,-16,-2,8,-2,24
O=S(=O)(c1ccc(Cl)s1)N1CCCc2cccc(O)c21,-12,-17,4,-14,-20,3
N#Cc1cc(C(=O)c2cc(Br)ccc2O)cn(C2CCCCC2)c1=O,-7,-6,3,17,-28,17
CNc1nc2[nH]c(=O)c3c(c2s1)OC(N)=C(C#N)C3c1cccc(F)c1 (stereo unspecified),4,-12,-1,-8,-19,99*[fluorescence artefact?]
CCN=c1scc(C)n1/N=C/c1ccc(O)c(O)c1O,55*,-12,6,3,-9,4
Cc1ccc(-c2nnc3ccc(SCC(=O)Nc4cc(C)on4)nn23)cc1,6,-12,-2,66*,-12,2
CN(C)c1ccc(/C=C2\CCCCC2=O)cc1,x,26,x,x,x,x
CCC(C)c1ccccc1OCCCCN1CCCC1 (stereo unspecified),x,64*,x,x,x,x
COc1ccccc1NC(=O)N1CCN(c2ccccn2)CC1,62*,x,0,x,6,9
OC(Cn1cncn1)(c1ccccc1)c1ccccc1,-18,11,-2,-4,-1,9
CSc1nc2ccc3nc(NC(=O)c4ccc(Cl)s4)sc3c2s1,-17,16,-1,-10,2,4
COc1ccc(N2C(=O)CC(NC3CCCCNC3=O)C2=O)cc1 (stereo unspecified),-7,-5,-1,35*,1,8
CC(C)NS(=O)(=O)c1ccc2c(c1)oc(=O)n2C,x,-41,x,x,x,x
Cc1cc(C)c(CSc2ncnc3nc[nH]c23)c(C)c1,x,21,x,x,x,x
SMILES,PLK1 inh,E-sel TNF inh,FAK inh,cytoskel mod,Plk1 PBD FP,Rev-RRE block
CN(CCC#N)C(=O)COC(=O)c1ccccc1C(=O)c1ccc(Cl)c([N+](=O)[O-])c1,x,100*,x,x,x,x
C=CCn1c(=O)c2ccc(C(=O)NCc3ccccc3)cc2n(Cc2ccc(C)cc2)c1=O,x,9,x,x,x,x
COc1ccc(C2C(C#N)=C(N)Oc3c2oc(CO)cc3=O)c(OC)c1OC (stereo unspecified),-8,x,-2,-11,16,-1
CC1(C)Oc2ccc3ccc(=O)oc3c2-c2cn[nH]c21,-6,1,24*,9,10,2
CC(C)(C)NS(=O)(=O)c1cc(C(=O)Nc2sccc2C#N)ccc1Cl,x,28,x,x,x,x
C=CCc1cccc(/C=N/NC(=O)CNc2ccccc2)c1O,-5,-6,0,-5,0,5
Cc1ccc(NC(=O)C2=C(c3ccccc3)S(=O)(=O)CCS2(=O)=O)cc1,x,79*,x,x,x,x
COC(=O)c1cc(NC(=O)c2ccccc2)c(=O)oc1C/C=N\OCc1ccc(Cl)cc1Cl,-4,18,-3,-17,-8,48*
Cc1nn(-c2ccccc2)c(C)c1[N+](=O)[O-],x,17,x,x,x,x
O=C1CCNc2cc3ccccc3cc21,-2,-36,10,-16,-3,44*
COc1ccc(C2C=C(c3cccs3)Nc3nc(CCCO)nn32)cc1 (stereo unspecified),-5,15,-10,-5,0,129*[fluorescence artefact?]

# From PubChem BioAssay
